Source: ChEMBL document CHEMBL5724801, “EUbOPEN Chemogenomics Library - Multiplex” (2024)
Values joined by “and” are separate entries in the source; they are usually repeats but may differ in a detail not shown here. Equal entries are not always repeated.

System: U2OS
Experiment: Multiplex assay against U2OS
Type: toxicity, cell-based
Conditions: human
How it was run: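 Cells were classed with CellPathfinder machine-learning gating, first as Hoechst high-intensity objects or normal cells, then (normal cells) as healthy, pyknosed or fragmented nuclei, and finally (pyknosed cells) as mitotic or apoptotic. Staining of live cells at seeding used Hoechst33342, BioTracker Green Microtubule Cytoskeleton Dye, MitoTracker Red and Annexin V Alexa Fluor 680, with imaging on a CQ1 microscope at 37°C and 5% CO2 after compound addition. Tubulin, mitochondrial-mass and membrane-permeability phenotypes are per cents of healthy-nucleus cells.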

[1] = 12 h, 1 µM, compound concentration 1 uM
[2] = 12 h, 10 µM, compound concentration 10 uM
[3] = 24 h, 1 µM, compound concentration 1 uM
[4] = 24 h, 10 µM, compound concentration 10 uM
[5] = 48 h, 1 µM, compound concentration 1 uM
[6] = 48 h, 10 µM, compound concentration 10 uM

SMILES: CC[C@@H](C)Nc1nc(C)nc2c(-c3ccc(OC)nc3C)c(C)nn12 [PEXACERFONT]
- Population Apoptotic (%) [1]: 73% and 87%
- Population Fragmented Nuclei (%) [1]: 24% and 17%
- Population Healthy Nuclei (%) [1]: 66% and 76%
- Population Hoechst High Intensity Objects (%) [1]: 3% and 0%
- Population Membrane Permeable-Phenotype (%) [1]: 2% and 1%
- Population Mitochondria Different-Phenotype (%) [1]: 3% and 0%
- Population Mitotic Cells (%) [1]: 26% and 12%
- Population Normal (%) [1]: 96% and 99%
- Population Pyknosed Nuclei (%) [1]: 9% and 5%
- Population Tubulin-Different-Phenotype (%) [1]: 2% and 0%
- Total Cell Count [1]: 258 and 136
- Population Apoptotic (%) [2]: 90%
- Population Fragmented Nuclei (%) [2]: 26% and 21%
- Population Healthy Nuclei (%) [2]: 64% and 70%
- Population Hoechst High Intensity Objects (%) [2]: 1%
- Population Membrane Permeable-Phenotype (%) [2]: 2% and 12%
- Population Mitochondria Different-Phenotype (%) [2]: 1% and 7%
- Population Mitotic Cells (%) [2]: 9% and 10%
- Population Normal (%) [2]: 98%
- Population Pyknosed Nuclei (%) [2]: 8% and 7%
- Population Tubulin-Different-Phenotype (%) [2]: 1% and 4%
- Total Cell Count [2]: 265 and 128
- Population Apoptotic (%) [3]: 80% and 85%
- Population Fragmented Nuclei (%) [3]: 21% and 16%
- Population Healthy Nuclei (%) [3]: 69% and 75%
- Population Hoechst High Intensity Objects (%) [3]: 2%
- Population Membrane Permeable-Phenotype (%) [3]: 5% and 3%
- Population Mitochondria Different-Phenotype (%) [3]: 2% and 6%
- Population Mitotic Cells (%) [3]: 20% and 14%
- Population Normal (%) [3]: 97%
- Population Pyknosed Nuclei (%) [3]: 8%
- Population Tubulin-Different-Phenotype (%) [3]: 2%
- Total Cell Count [3]: 346 and 172
- Population Apoptotic (%) [4]: 80% and 92%
- Population Fragmented Nuclei (%) [4]: 21% and 14%
- Population Healthy Nuclei (%) [4]: 71% and 77%
- Population Hoechst High Intensity Objects (%) [4]: 2% and 0%
- Population Membrane Permeable-Phenotype (%) [4]: 5% and 7%
- Population Mitochondria Different-Phenotype (%) [4]: 3%
- Population Mitotic Cells (%) [4]: 19% and 7%
- Population Normal (%) [4]: 97% and 99%
- Population Pyknosed Nuclei (%) [4]: 7% and 8%
- Population Tubulin-Different-Phenotype (%) [4]: 4% and 3%
- Total Cell Count [4]: 307 and 159
- Population Apoptotic (%) [5]: 88% and 91%
- Population Fragmented Nuclei (%) [5]: 16%
- Population Healthy Nuclei (%) [5]: 75% and 73%
- Population Hoechst High Intensity Objects (%) [5]: 1% and 2%
- Population Membrane Permeable-Phenotype (%) [5]: 3% and 5%
- Population Mitochondria Different-Phenotype (%) [5]: 1% and 4%
- Population Mitotic Cells (%) [5]: 11% and 8%
- Population Normal (%) [5]: 98% and 97%
- Population Pyknosed Nuclei (%) [5]: 7% and 9%
- Population Tubulin-Different-Phenotype (%) [5]: 1% and 4%
- Total Cell Count [5]: 476 and 261
- Population Apoptotic (%) [6]: 94% and 100%
- Population Fragmented Nuclei (%) [6]: 17% and 13%
- Population Healthy Nuclei (%) [6]: 74% and 77%
- Population Hoechst High Intensity Objects (%) [6]: 1%
- Population Membrane Permeable-Phenotype (%) [6]: 4% and 6%
- Population Mitochondria Different-Phenotype (%) [6]: 1% and 3%
- Population Mitotic Cells (%) [6]: 5% and 0%
- Population Normal (%) [6]: 98%
- Population Pyknosed Nuclei (%) [6]: 8%
- Population Tubulin-Different-Phenotype (%) [6]: 1% and 2%
- Total Cell Count [6]: 478 and 242

SMILES: CCCCC1=NC2(CCCC2)C(=O)N1Cc1ccc(-c2ccccc2-c2nnn[nH]2)cc1 [IRBESARTAN]
- Population Apoptotic (%) [1]: 83% and 77%
- Population Fragmented Nuclei (%) [1]: 25% and 9%
- Population Healthy Nuclei (%) [1]: 66% and 82%
- Population Hoechst High Intensity Objects (%) [1]: 2% and 0%
- Population Membrane Permeable-Phenotype (%) [1]: 5% and 11%
- Population Mitochondria Different-Phenotype (%) [1]: 1%
- Population Mitotic Cells (%) [1]: 16% and 22%
- Population Normal (%) [1]: 97% and 99%
- Population Pyknosed Nuclei (%) [1]: 7%
- Population Tubulin-Different-Phenotype (%) [1]: 1% and 8%
- Total Cell Count [1]: 233 and 124
- Population Apoptotic (%) [2]: 91% and 100%
- Population Fragmented Nuclei (%) [2]: 22% and 18%
- Population Healthy Nuclei (%) [2]: 68% and 74%
- Population Hoechst High Intensity Objects (%) [2]: 2% and 0%
- Population Membrane Permeable-Phenotype (%) [2]: 4% and 8%
- Population Mitochondria Different-Phenotype (%) [2]: 3% and 6%
- Population Mitotic Cells (%) [2]: 8% and 0%
- Population Normal (%) [2]: 97% and 100%
- Population Pyknosed Nuclei (%) [2]: 9% and 8%
- Population Tubulin-Different-Phenotype (%) [2]: 2% and 8%
- Total Cell Count [2]: 254 and 100
- Population Apoptotic (%) [3]: 70% and 66%
- Population Fragmented Nuclei (%) [3]: 23% and 12%
- Population Healthy Nuclei (%) [3]: 69% and 76%
- Population Hoechst High Intensity Objects (%) [3]: 3% and 2%
- Population Membrane Permeable-Phenotype (%) [3]: 6% and 9%
- Population Mitochondria Different-Phenotype (%) [3]: 3% and 2%
- Population Mitotic Cells (%) [3]: 29% and 33%
- Population Normal (%) [3]: 96% and 97%
- Population Pyknosed Nuclei (%) [3]: 7% and 10%
- Population Tubulin-Different-Phenotype (%) [3]: 3% and 4%
- Total Cell Count [3]: 241 and 142
- Population Apoptotic (%) [4]: 96% and 91%
- Population Fragmented Nuclei (%) [4]: 18%
- Population Healthy Nuclei (%) [4]: 73% and 72%
- Population Hoechst High Intensity Objects (%) [4]: 2% and 0%
- Population Membrane Permeable-Phenotype (%) [4]: 6% and 7%
- Population Mitochondria Different-Phenotype (%) [4]: 3%
- Population Mitotic Cells (%) [4]: 4% and 8%
- Population Normal (%) [4]: 97% and 99%
- Population Pyknosed Nuclei (%) [4]: 8%
- Population Tubulin-Different-Phenotype (%) [4]: 4% and 3%
- Total Cell Count [4]: 301 and 135
- Population Apoptotic (%) [5]: 97% and 94%
- Population Fragmented Nuclei (%) [5]: 18% and 14%
- Population Healthy Nuclei (%) [5]: 71% and 76%
- Population Hoechst High Intensity Objects (%) [5]: 2% and 4%
- Population Membrane Permeable-Phenotype (%) [5]: 5% and 6%
- Population Mitochondria Different-Phenotype (%) [5]: 2% and 1%
- Population Mitotic Cells (%) [5]: 2% and 5%
- Population Normal (%) [5]: 97% and 95%
- Population Pyknosed Nuclei (%) [5]: 10% and 9%
- Population Tubulin-Different-Phenotype (%) [5]: 2%
- Total Cell Count [5]: 357 and 198
- Population Apoptotic (%) [6]: 89% and 94%
- Population Fragmented Nuclei (%) [6]: 14% and 16%
- Population Healthy Nuclei (%) [6]: 75% and 72%
- Population Hoechst High Intensity Objects (%) [6]: 3% and 4%
- Population Membrane Permeable-Phenotype (%) [6]: 7% and 9%
- Population Mitochondria Different-Phenotype (%) [6]: 3% and 7%
- Population Mitotic Cells (%) [6]: 10% and 5%
- Population Normal (%) [6]: 96% and 95%
- Population Pyknosed Nuclei (%) [6]: 9% and 10%
- Population Tubulin-Different-Phenotype (%) [6]: 3% and 7%
- Total Cell Count [6]: 419 and 175
